Converted amounts (≈) assume the structure as drawn. The source made the active and inactive calls. No cut-off for these calls is given here.
Key:
Candida albicans [1] = assay: Antifungal activity against Candida albicans FA/6862 by CLSI M27-A2 method; type: functional
Procedure, shortened: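 Broth microdilution per CLSI M27-A2. Run in duplicate on three separate occasions; modal MIC used.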

Candida albicans [2] = assay: Antifungal activity against Candida albicans FA/6862 assessed as postantifungal effect at =< 1 time MIC by CLSI M27-A2 method; type: functional, organism-based
Procedure, shortened: (§1)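 Log-phase organism washed in PBS, resuspended at 1 × 10^6 CFU/ml in warmed RPMI 1640 + 2% glucose, pre-incubated 30 min at 37°C. Drug added at 1/10× to 100× MIC for 3 h, then washed twice and regrown in drug-free RPMI. Quantitative subcultures hourly to 8 h, then 14 and 24 h. PAFE = delay in reaching +1 log10 CFU/ml versus drug-free controls.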

Candida albicans [3] = assay: Antifungal activity against Candida albicans FA/6862 assessed as postantifungal effect at 2 times MIC by CLSI M27-A2 method; type: functional; procedure, shortened: as §1
Candida albicans [4] = assay: Antifungal activity against Candida albicans FA/6862 assessed as postantifungal effect at 5 to 100 times MIC by CLSI M27-A2 method; type: functional; procedure, shortened: as §1
[5] = Terminal half life in mouse at 1.6 to 13 mg/kg, sc; type: ADME, organism-based; design: dose 1.6-13 mg/kg, route subcutaneous; details: in vivo, read-out: beta t1/2 (converted)
Procedure, shortened: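 Infected, cyclophosphamide-neutropenic mice given single sc doses. Plasma collected by cardiac puncture at 0.5–24 h, three mice per time point. Plasma stabilized with citric acid and assayed by LC-MS/MS. Half-life derived from a population PK model co-fitting plasma, kidney and fungal burden data.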

[6] = Ratio of AUC to MIC in mouse infected with Candida albicans FA/6862 at 3.27 mg/kg, sc administered as single dose; type: functional; details: route subcutaneous
[7] = Ratio of AUC to MIC in mouse infected with Candida albicans FA/6862 at 1.63 mg/kg, sc BID; type: functional; details: route subcutaneous
[8] = Ratio of AUC to MIC in mouse infected with Candida albicans FA/6862 at 0.82 mg/kg, sc QID; type: functional; details: route subcutaneous
[9] = Ratio of AUC to MIC in mouse infected with Candida albicans FA/6862 at 5.35 mg/kg, sc administered as single dose; type: functional; details: route subcutaneous
[10] = Ratio of AUC to MIC in mouse infected with Candida albicans FA/6862 at 2.67 mg/kg, sc BID; type: functional; details: route subcutaneous
[11] = Ratio of AUC to MIC in mouse infected with Candida albicans FA/6862 at 1.34 mg/kg, sc QID; type: functional; details: route subcutaneous
[12] = Ratio of AUC to MIC in mouse infected with Candida albicans FA/6862 at 8.12 mg/kg, sc administered as single dose; type: functional; details: route subcutaneous
[13] = Ratio of AUC to MIC in mouse infected with Candida albicans FA/6862 at 4.06 mg/kg, sc BID; type: functional; details: route subcutaneous
[14] = Ratio of AUC to MIC in mouse infected with Candida albicans FA/6862 at 2.03 mg/kg, sc QID; type: functional; details: route subcutaneous
[15] = Ratio of AUC to MIC in mouse infected with Candida albicans FA/6862 at 13.48 mg/kg, sc administered as single dose; type: functional; details: route subcutaneous
[16] = Ratio of AUC to MIC in mouse infected with Candida albicans FA/6862 at 6.74 mg/kg, sc BID; type: functional; details: route subcutaneous
[17] = Ratio of AUC to MIC in mouse infected with Candida albicans FA/6862 at 3.37 mg/kg, sc QID; details: route subcutaneous
Candida albicans [18] = assay: Antifungal activity against Candida albicans FA/6862 infected in mouse assessed as fungal load per gram of kidney at 1.6 to 28 mg/kg, sc measured after 29 hrs postinfection; details: dose mg/kg 1.6-28; route subcutaneous

- MIC (Candida albicans [1]): 4 ng/mL (≈ 9.14 nM)
- half-life [5]: 3.41 h
- RatioAUC/MIC [6]: 387.75
- RatioAUC/MIC [7]: 384.25
- RatioAUC/MIC [8]: 372.25
- RatioAUC/MIC [9]: 630
- RatioAUC/MIC [10]: 633.75
- RatioAUC/MIC [11]: 614.25
- RatioAUC/MIC [12]: 969.5
- RatioAUC/MIC [13]: 960.25
- RatioAUC/MIC [14]: 930.5
- RatioAUC/MIC [15]: 1599.75
- RatioAUC/MIC [16]: 1584.5
- RatioAUC/MIC [17]: 1544.75
SMILES: C[C@@H](c1nc(-c2ccc(C#N)cc2)cs1)[C@](O)(Cn1cncn1)c1cc(F)ccc1F [ISAVUCONAZOLE]
- Activity (Candida albicans [2]): inactive
- Time (Candida albicans [3]): 2 h
- Time (Candida albicans [4]): 5 h
- log10cfu (Candida albicans [18]): 5.5

Source: ChEMBL document CHEMBL1649530, “Pharmacokinetics and pharmacodynamics of a novel triazole, isavuconazole: mathematical modeling, importance of tissue concentrations, and impact of immune status on antifungal effect” (Antimicrob Agents Chemother, 2009)
